Reference: ChEMBL document CHEMBL4000194, “Design and Synthesis of a Series of l-trans-4-Substituted Prolines as Selective Antagonists for the Ionotropic Glutamate Receptors Including Functional and X-ray Crystallographic Studies of New Subtype Selective Kainic Acid Receptor Subtype 1 (GluK1) Antagonist …” (J Med Chem, 2017)

Columns and labels:
[1] = target: T1, Glutamate receptor ionotropic, kainate 1 (Rattus norvegicus, UniProt P22756); assay: Displacement of [3H]NF608 from eGFP-fused recombinant rat full length GluK1 receptor expressed in HEK293T/17 cells by liquid scintillation counting method; assay type: cell-based
[2] = Displacement of [3H]kainic acid from kainate receptor in rat brain synaptosomal membranes after 60 mins by TopCount microplate scintillation counting method; assay type: cell membranes
[3] = target: Glutamate receptor ionotropic, kainate 3 (Rattus norvegicus, UniProt P42264); assay: Displacement of [3H]kainic acid from eGFP-fused recombinant rat full length GluK3 receptor expressed in HEK293T/17 cells by liquid scintillation counting method; assay type: cell-based
[4] = Displacement of [3H]CGP39653 from NMDA receptor in rat brain synaptosomal membranes after 60 mins by TopCount microplate scintillation counting method; assay type: cell membranes
[5] = target: T2, Glutamate receptor ionotropic, kainate 2 (Rattus norvegicus, UniProt P42260); assay: Displacement of [3H]kainic acid from eGFP-fused recombinant rat full length GluK2 receptor expressed in HEK293T/17 cells by liquid scintillation counting method; assay type: cell-based
[6] = Displacement of [3H]AMPA from AMPA receptor in rat brain synaptosomal membranes after 30 mins by TopCount microplate scintillation counting method; assay type: cell membranes
Glutamate receptor 2 = Glutamate receptor 2 (Rattus norvegicus, UniProt P19491); assay: Displacement of (RS)-[3H]AMPA from eGFP-fused recombinant rat full length GluA2 receptor expressed in HEK293T/17 cells by liquid scintillation counting method; assay type: cell-based
[7] = target: Excitatory amino acid transporter 1 (Homo sapiens, UniProt P43003); assay: Inhibition of human EAAT1 expressed in HEK293 cells assessed as reduction in [3H]-D-Asp uptake after 15 mins by TopCount scintillation counting method; assay type: cell-based
[8] = target: Excitatory amino acid transporter 2 (Homo sapiens, UniProt P43004); assay: Inhibition of human EAAT2 expressed in HEK293 cells assessed as reduction in [3H]-D-Asp uptake after 15 mins by TopCount scintillation counting method; assay type: cell-based
[9] = target: T3, Excitatory amino acid transporter 3 (Homo sapiens, UniProt P43005); assay: Inhibition of human EAAT3 expressed in HEK293 cells assessed as reduction in [3H]-D-Asp uptake after 15 mins by TopCount scintillation counting method; assay type: cell-based
T3 sequence (P43005 whole entry): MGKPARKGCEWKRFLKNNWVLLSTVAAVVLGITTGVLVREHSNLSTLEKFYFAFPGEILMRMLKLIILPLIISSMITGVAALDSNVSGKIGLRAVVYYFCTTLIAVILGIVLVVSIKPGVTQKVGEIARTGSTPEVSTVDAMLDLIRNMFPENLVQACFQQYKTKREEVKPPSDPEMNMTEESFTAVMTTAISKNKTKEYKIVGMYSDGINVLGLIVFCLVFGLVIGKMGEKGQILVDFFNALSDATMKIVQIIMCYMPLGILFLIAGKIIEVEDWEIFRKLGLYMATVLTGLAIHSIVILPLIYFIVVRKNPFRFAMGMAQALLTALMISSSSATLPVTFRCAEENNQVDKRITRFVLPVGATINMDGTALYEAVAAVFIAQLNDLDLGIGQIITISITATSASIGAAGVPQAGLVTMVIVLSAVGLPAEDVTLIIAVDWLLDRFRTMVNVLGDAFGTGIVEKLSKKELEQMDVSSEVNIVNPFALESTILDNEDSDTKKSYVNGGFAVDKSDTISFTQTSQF

[10] = target: T2, Glutamate receptor ionotropic, kainate 2; assay: Antagonist activity at recombinant rat full length GluK2 receptor expressed in HEK293T cells assessed as inhibition of glutamate induced increase in peak current at -100mV holding potential by patch-clamp method; assay type: cell-based
Outline: (§1)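 Rat GluK1-2a or GluK2a cDNA was transiently co-transfected with eGFP into HEK293T/17 cells by calcium phosphate, 24 h after low-density plating on poly-D-lysine. Recordings were made 36–48 h after transfection. Outside-out patches at −100 mV received fast piezo applications of 1 mM Glu (250 ms). Antagonist was added to control and agonist solutions (final 0.001–300 μM). Peak current was taken as % of control (mean ± SEM, 3–5 responses per concentration), and IC50 was fitted with a Hill equation.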

[11] = target: T1, Glutamate receptor ionotropic, kainate 1; assay: Displacement of [3H]-(2S,4R)-4-Methylglutamic acid from rat eGFP-fused GluK1 receptor LBD expressed in HEK293T/17 cells by liquid scintillation counting method; assay type: cell-based
[12] = target: T1, Glutamate receptor ionotropic, kainate 1; assay: Antagonist activity at recombinant rat full length GluK1 receptor expressed in HEK293T cells assessed as inhibition of glutamate induced increase in peak current at -100mV holding potential by patch-clamp method; assay type: cell-based; outline: as §1

Chain of Excitatory amino acid transporter 2 (P43004 whole entry): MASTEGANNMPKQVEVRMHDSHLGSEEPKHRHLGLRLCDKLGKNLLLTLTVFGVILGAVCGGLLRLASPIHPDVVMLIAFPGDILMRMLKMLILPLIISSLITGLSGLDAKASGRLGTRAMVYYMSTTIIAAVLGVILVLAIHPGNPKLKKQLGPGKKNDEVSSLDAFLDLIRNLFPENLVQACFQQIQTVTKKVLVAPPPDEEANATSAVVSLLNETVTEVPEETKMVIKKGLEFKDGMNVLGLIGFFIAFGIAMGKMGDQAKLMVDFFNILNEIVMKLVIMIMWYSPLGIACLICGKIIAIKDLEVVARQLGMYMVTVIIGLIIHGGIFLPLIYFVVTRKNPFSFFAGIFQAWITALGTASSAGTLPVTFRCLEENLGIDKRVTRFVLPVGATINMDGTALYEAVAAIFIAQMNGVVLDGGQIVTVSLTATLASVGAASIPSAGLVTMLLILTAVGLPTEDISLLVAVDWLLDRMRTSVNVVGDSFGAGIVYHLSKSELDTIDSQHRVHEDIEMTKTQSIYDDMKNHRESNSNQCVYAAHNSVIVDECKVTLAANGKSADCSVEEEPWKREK
T1 sequence (P22756 whole entry, the tested form may be a part): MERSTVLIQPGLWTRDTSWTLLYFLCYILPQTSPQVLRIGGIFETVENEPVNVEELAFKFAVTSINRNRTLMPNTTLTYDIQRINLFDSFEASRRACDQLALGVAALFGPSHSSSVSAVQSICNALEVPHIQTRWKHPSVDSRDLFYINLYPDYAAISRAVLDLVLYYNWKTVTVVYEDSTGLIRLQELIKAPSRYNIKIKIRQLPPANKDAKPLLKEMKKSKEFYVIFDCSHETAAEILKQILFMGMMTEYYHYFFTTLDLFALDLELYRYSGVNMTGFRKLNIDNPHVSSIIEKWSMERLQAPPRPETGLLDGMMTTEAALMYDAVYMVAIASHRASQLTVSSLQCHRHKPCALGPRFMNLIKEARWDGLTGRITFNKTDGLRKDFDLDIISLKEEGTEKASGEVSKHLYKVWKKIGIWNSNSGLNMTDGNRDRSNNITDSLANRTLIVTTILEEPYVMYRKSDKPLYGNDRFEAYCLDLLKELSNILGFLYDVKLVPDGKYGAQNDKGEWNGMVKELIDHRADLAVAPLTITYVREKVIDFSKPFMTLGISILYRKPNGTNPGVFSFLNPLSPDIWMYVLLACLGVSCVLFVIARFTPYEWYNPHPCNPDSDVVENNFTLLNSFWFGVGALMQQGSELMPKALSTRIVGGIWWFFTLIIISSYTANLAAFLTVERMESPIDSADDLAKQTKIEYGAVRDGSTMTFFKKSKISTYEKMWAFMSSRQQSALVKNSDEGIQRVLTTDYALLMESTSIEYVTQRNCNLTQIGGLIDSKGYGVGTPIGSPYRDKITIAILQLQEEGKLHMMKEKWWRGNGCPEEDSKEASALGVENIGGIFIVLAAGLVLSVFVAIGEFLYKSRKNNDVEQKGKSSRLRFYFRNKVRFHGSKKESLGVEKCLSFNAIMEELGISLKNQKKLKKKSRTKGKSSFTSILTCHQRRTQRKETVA
Chain of Glutamate receptor 2 (P19491 whole entry, the tested form may be a part): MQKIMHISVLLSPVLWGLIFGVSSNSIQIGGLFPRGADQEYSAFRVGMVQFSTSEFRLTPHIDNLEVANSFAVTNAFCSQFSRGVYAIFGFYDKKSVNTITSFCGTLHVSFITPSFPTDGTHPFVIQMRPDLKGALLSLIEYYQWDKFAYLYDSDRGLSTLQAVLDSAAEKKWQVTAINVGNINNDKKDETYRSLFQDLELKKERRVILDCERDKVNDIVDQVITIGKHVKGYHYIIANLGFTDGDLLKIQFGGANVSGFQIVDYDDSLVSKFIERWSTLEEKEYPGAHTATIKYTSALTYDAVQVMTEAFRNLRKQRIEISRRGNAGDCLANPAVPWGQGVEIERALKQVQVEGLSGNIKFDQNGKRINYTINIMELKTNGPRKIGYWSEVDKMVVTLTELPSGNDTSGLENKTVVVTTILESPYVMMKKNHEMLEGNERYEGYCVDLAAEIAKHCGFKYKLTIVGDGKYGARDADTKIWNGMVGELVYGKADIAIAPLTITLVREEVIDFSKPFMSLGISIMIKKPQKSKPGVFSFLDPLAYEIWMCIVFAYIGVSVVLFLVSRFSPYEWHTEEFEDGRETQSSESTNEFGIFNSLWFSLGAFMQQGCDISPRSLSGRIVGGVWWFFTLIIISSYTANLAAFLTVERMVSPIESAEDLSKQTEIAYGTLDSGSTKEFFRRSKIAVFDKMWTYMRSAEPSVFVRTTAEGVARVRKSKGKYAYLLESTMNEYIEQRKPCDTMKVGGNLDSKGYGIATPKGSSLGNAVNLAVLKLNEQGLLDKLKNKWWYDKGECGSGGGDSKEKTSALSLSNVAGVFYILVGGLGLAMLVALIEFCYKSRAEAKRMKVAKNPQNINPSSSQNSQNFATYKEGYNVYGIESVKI
Chain of Glutamate receptor ionotropic, kainate 3 (P42264 whole entry, the tested form may be a part): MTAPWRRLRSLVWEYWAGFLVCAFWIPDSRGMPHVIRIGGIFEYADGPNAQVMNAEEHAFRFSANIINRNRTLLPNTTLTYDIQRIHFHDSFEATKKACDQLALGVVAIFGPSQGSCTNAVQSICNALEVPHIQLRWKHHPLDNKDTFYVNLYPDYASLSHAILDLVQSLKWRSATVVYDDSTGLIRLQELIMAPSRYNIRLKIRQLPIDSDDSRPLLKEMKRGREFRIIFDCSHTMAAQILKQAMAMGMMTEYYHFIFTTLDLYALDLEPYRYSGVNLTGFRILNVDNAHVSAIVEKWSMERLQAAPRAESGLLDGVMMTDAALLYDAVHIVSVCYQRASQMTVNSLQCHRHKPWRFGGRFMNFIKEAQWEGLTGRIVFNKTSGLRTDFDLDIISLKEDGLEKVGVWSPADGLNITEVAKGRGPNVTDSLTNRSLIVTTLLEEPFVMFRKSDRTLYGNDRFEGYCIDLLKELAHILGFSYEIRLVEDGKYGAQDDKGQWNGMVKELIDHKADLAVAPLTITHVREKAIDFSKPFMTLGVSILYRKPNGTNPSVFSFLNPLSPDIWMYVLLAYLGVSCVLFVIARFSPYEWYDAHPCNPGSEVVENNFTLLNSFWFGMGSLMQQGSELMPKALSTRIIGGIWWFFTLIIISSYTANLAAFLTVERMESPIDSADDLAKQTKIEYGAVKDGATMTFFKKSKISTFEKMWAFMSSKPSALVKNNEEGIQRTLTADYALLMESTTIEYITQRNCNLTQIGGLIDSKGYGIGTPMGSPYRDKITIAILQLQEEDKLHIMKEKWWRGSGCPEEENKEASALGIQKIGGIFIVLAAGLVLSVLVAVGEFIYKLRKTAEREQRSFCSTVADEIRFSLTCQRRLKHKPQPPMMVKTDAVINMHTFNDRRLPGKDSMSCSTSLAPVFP
Chain of Excitatory amino acid transporter 1 (P43003 whole entry): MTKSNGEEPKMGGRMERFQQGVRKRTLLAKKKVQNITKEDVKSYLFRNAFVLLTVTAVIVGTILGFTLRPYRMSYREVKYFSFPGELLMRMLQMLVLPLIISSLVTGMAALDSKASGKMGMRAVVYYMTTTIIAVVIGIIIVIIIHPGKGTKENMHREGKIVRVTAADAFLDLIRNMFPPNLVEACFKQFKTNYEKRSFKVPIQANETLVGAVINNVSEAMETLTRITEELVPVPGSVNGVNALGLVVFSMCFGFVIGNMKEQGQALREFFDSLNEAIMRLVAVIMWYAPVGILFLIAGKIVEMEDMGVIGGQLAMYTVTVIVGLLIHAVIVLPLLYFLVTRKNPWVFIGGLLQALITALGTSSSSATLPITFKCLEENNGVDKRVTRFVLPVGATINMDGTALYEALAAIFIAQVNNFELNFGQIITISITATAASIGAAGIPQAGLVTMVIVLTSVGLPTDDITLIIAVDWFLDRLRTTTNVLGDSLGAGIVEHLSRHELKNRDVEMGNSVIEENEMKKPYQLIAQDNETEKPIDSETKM
T2 sequence (P42260 whole entry, the tested form may be a part): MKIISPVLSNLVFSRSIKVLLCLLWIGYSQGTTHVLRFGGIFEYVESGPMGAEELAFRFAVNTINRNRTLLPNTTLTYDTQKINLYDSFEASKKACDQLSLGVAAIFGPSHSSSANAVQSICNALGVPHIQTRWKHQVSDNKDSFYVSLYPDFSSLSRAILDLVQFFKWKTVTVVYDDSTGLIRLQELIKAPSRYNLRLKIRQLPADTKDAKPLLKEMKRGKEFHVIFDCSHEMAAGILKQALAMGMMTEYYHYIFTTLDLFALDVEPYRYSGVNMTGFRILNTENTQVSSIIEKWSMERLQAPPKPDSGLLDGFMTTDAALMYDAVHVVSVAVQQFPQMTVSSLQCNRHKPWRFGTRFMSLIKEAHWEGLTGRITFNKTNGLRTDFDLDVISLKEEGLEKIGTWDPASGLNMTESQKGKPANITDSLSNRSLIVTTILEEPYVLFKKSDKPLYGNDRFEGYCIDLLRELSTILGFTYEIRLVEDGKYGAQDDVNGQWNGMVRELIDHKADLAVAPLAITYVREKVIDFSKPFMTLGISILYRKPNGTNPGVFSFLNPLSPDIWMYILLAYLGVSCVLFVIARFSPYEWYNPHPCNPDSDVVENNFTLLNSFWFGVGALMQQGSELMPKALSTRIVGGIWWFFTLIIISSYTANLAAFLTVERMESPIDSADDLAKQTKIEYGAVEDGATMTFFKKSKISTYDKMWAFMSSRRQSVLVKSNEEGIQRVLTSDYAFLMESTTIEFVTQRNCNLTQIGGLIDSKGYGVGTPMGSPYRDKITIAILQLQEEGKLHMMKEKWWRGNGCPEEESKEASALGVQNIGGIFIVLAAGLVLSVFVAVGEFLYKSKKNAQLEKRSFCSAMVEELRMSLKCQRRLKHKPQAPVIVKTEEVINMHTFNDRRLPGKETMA

| SMILES | Ki ([1]; read-out: Ki) | Ki [2] | Ki ([3]; read-out: Ki) | Ki [4] | Ki [5] | Ki [6] | Ki (Glutamate receptor 2) | Ki ([3]; read-out: pKi (converted)) | Ki ([1]; read-out: pKi (converted)) | IC50 [7] | IC50 [8] | IC50 [9] | IC50 [10] | Ki [11] | IC50 [12] | pKi [4] |
| --- | --- | --- | --- | --- | --- | --- | --- | --- | --- | --- | --- | --- | --- | --- | --- | --- |
| O=C(O)c1cccc(S[C@H]2CN[C@H](C(=O)O)C2)c1 | > 100 µM | > 100 µM | > 100 µM | 78 µM | > 100 µM | > 100 µM |  |  |  |  |  |  |  |  |  | 4.11 |
| O=C(O)c1ccc(O[C@@H]2CN[C@H](C(=O)O)C2)cc1 | > 100 µM | > 100 µM | > 100 µM | > 100 µM | > 100 µM | > 100 µM |  |  |  |  |  |  |  |  |  |  |
| Cl.O=C(O)c1cccc(C[C@H]2CN[C@H](C(=O)O)C2)c1 | > 100 µM | > 100 µM | > 100 µM | 69 µM | > 100 µM | > 100 µM |  |  |  |  |  |  |  |  |  | 4.18 |
| O=C(O)Cc1cccc(O[C@H]2CN[C@H](C(=O)O)C2)c1 | > 100 µM | > 100 µM | > 100 µM | > 100 µM | > 100 µM | > 100 µM | > 100 µM |  |  |  |  |  |  |  |  |  |
| O=C(O)c1cccc(O[C@@H]2CN[C@H](C(=O)O)C2)c1 | > 100 µM | > 100 µM | > 100 µM | > 100 µM | > 100 µM | > 100 µM |  |  |  |  |  |  |  |  |  |  |
| O=C(O)c1cccc(S[C@@H]2CN[C@H](C(=O)O)C2)c1 | > 100 µM | > 100 µM | > 100 µM | > 100 µM | > 100 µM | > 100 µM |  |  |  |  |  |  |  |  |  |  |
| O=C(O)c1ccccc1S[C@@H]1CN[C@H](C(=O)O)C1 | > 100 µM | > 100 µM | > 100 µM | > 100 µM | > 100 µM | > 100 µM |  |  |  |  |  |  |  |  |  |  |
| O=C(O)c1ccc2ccccc2c1O[C@H]1CN[C@H](C(=O)O)C1 | > 100 µM | > 100 µM | > 100 µM | > 100 µM | > 100 µM | > 100 µM | > 100 µM |  |  |  |  |  |  |  |  |  |
| Cl.O=C(O)c1ccc(O[C@H]2CN[C@H](C(=O)O)C2)cc1 | > 100 µM | > 100 µM | > 100 µM | 81 µM | > 100 µM | > 100 µM |  |  |  | > 1000 µM | > 1000 µM | > 1000 µM |  |  |  | 4.11 |
| O=C(O)c1ccccc1O[C@@H]1CN[C@H](C(=O)O)C1 | > 100 µM | > 100 µM | > 100 µM | > 100 µM | > 100 µM | > 100 µM |  |  |  | > 1000 µM | > 1000 µM | > 1000 µM |  |  |  |  |

Now from value to compound, other results behind:

| Ki ([1]; read-out: Ki) | Ki [2] | Ki ([3]; read-out: Ki) | Ki [4] | Ki [5] | Ki [6] | Ki (Glutamate receptor 2) | Ki ([3]; read-out: pKi (converted)) | Ki ([1]; read-out: pKi (converted)) | IC50 [7] | IC50 [8] | IC50 [9] | IC50 [10] | Ki [11] | IC50 [12] | SMILES | pKi [4] |
| --- | --- | --- | --- | --- | --- | --- | --- | --- | --- | --- | --- | --- | --- | --- | --- | --- |
| 5.4 µM | > 100 µM | > 100 µM | > 100 µM | > 1000 µM | > 100 µM | > 100 µM |  |  |  |  |  |  |  |  | Cc1cccc(C(=O)O)c1O[C@H]1CN[C@H](C(=O)O)C1 |  |
| 4.5 µM | > 100 µM | 137 µM | > 100 µM | > 100 µM | > 100 µM | > 100 µM | 132 µM |  |  |  |  |  |  |  | O=C(O)c1c(O[C@H]2CN[C@H](C(=O)O)C2)ccc2ccccc12 |  |
| 36 µM | > 100 µM | > 1000 µM | > 100 µM | > 100 µM | > 100 µM |  |  | 33.1 µM | > 1000 µM | > 1000 µM | > 1000 µM |  |  |  | O=C(O)c1cccc(O[C@H]2CN[C@H](C(=O)O)C2)c1 |  |
| 8.4 µM | > 100 µM | 22 µM | 19 µM | > 100 µM | > 100 µM |  |  |  |  |  |  |  |  |  | O=C(O)c1ccccc1S[C@H]1CN[C@H](C(=O)O)C1 | 4.73 |
| 100 µM | > 100 µM | > 100 µM | > 100 µM | > 1000 µM | > 100 µM | > 100 µM |  |  |  |  |  |  |  |  | O=C(O)c1ccc(O[C@H]2CN[C@H](C(=O)O)C2)c(C(=O)O)c1 |  |
| 4 µM | > 100 µM | > 100 µM | > 100 µM | > 100 µM | > 100 µM |  |  |  | > 1000 µM | > 1000 µM | > 1000 µM | > 100 µM | 2.27 µM | 5.7 µM | O=C(O)c1ccccc1O[C@H]1CN[C@H](C(=O)O)C1 |  |
| 3.5 µM | > 100 µM | > 100 µM | > 100 µM | > 1000 µM | > 100 µM | > 100 µM |  |  |  |  |  |  |  |  | O=C(O)c1cc2ccccc2cc1O[C@H]1CN[C@H](C(=O)O)C1 |  |
| 4.7 µM | > 100 µM | 30 µM | > 100 µM | > 100 µM | > 100 µM | > 100 µM |  |  |  |  |  |  |  |  | CC(=O)c1ccc(O[C@H]2CN[C@H](C(=O)O)C2)c(C(=O)O)c1 |  |
| 24 µM | > 100 µM | > 100 µM | > 100 µM | > 1000 µM | > 100 µM | > 100 µM |  |  |  |  |  |  |  |  | O=C(O)Cc1ccccc1O[C@H]1CN[C@H](C(=O)O)C1 |  |
| 24 µM | > 100 µM | > 100 µM | > 100 µM | > 100 µM | > 100 µM | > 100 µM |  |  |  |  |  |  |  |  | Cc1ccc(O[C@H]2CN[C@H](C(=O)O)C2)c(C(=O)O)c1 |  |
